Source: PubChem BioAssay (several laboratories)
The list is not random: actives were taken first. Their share in the collection is about 2.2%.
PfGluPho inh: PfG6PD (Plasmodium falciparum) enzyme inhibition; PfGluPho enzyme, NADPH resazurin-diaphorase fluorescence; inhibition, % at 20 µM; hit rate 0.78% among 350,000;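 active means inhibition reaching at least a set limit at 20 µM in the primary screen, cut at about 59% in these data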;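 further: 0% = DMSO wells with substrate and 100% = DMSO wells lacking glucose-6-phosphate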
Neddyl block: cullin neddylation inhibition; P61081+Q13564; TR-FRET cullin neddylation, biochemical; inhibition, % at 25 µM; hit rate 0.58% among 360,000; AID 651699; in the data active means inhibition above about 36%
HKDC1 inh: inhibitors of human hexokinase HKDC1 | hit rate 0.16% among 340,000 | inhibition, % at 20 µM | recombinant HKDC1, G6PDH/diaphorase resazurin coupled fluorescence;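 active means inhibition above about 35% when tested at 20 µM, limit read from the data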;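 further: plate controls were DMSO wells with enzyme for no effect and DMSO wells lacking enzyme for full effect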
Target sequence (Q2TB90 whole entry, looked up): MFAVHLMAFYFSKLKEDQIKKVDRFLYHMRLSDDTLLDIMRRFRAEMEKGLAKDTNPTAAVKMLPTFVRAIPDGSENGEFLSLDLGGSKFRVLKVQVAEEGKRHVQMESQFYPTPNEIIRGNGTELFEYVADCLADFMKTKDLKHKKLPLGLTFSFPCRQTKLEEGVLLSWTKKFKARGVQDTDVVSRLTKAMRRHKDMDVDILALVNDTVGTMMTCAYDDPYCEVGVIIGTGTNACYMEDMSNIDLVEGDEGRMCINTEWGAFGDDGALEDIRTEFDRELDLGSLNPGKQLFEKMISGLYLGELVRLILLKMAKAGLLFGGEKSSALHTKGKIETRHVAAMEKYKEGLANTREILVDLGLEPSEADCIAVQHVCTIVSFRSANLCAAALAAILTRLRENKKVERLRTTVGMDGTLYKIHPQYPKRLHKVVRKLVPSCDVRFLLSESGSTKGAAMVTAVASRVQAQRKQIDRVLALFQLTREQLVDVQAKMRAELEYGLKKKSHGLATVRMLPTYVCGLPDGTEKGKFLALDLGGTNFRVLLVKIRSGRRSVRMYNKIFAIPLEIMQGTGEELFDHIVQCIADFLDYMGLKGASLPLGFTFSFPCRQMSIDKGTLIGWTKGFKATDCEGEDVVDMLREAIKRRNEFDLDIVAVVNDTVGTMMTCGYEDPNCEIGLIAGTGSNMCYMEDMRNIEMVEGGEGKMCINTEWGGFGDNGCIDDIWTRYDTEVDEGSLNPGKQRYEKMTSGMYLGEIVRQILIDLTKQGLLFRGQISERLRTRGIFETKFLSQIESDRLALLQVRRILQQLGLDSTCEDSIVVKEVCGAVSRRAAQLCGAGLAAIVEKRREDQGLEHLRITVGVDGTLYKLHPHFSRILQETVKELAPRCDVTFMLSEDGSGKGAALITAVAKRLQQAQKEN
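Test system: recombinant HKDC1 (HK5) hexokinase enzyme, produced in-house; Amount: enzyme 5 µg/mL final; Buffer or medium: Tris pH 8.0 buffer with MgCl2, Tween-20, BSA, BME; Reagent: glucose and ATP substrates; Doses: 20 µM test compound, 1% DMSO; Incubation: 90 min reaction incubation at room temperature, dark; Detection: resorufin fluorescence at 613 nm.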
PfM18AAP inh-1: blocks P. falciparum M18 aspartyl aminopeptidase | recombinant PfM18AAP, H-Glu-NHMec fluorogenic cleavage | inhibition, % at 7.35 µM | hit rate 1.2% among 290,000;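 active means inhibition above the campaign mean inhibition over all tested compounds plus 3 SD, cut at about 28% in these data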;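 further: 0% = plate median of test compound wells and 100% = 2 mM ZnCl2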
PfM18AAP inh-2: confirmation of Plasmodium falciparum M18 aspartyl aminopeptidase inhibitors; recombinant PfM18AAP, H-Glu-NHMec fluorogenic cleavage; hit rate 28% among 2,400; AID 2170; shares compounds with PfM18AAP inh-1; inhibition, % at 7.35 µM;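 active means mean inhibition over replicate wells above the hit cutoff set for the earlier primary screen, cut at about 29% in these data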;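 further: 0% = median of test compound wells and 100% = 2 mM ZnCl2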
CTSL1 confirm: counter-screen for PFM18AAP inhibitors: confirmation of human cathepsin L inhibitors; shares compounds with PfM18AAP inh-1; purified cathepsin L1, Z-Leu-Arg-MCA fluorescence; inhibition, % at 5.96 µM; 2,400 tested, under 10 active; AID 2178;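 active means average inhibition across replicates above the hit cutoff set in the earlier primary screen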;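 further: 0% = median of test compound wells and 100% = Z-Phe-Ala-diazomethylketone 1 µM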
* marks the source's active call; other numbers are inactive results.

Cc1cc(C)c2oc(=O)cc(CN3CCC(C)CC3)c2c1 was read as PfGluPho inh -14, Neddyl block 3, HKDC1 inh 5 and PfM18AAP inh-1 0.
Screening CCOc1ccccc1NC(=O)CCNC(=O)N1CC(=O)Nc2ccccc21 returned PfGluPho inh 1 and Neddyl block -9.
Screening Cc1ccccc1C(=O)NCC(=O)OCCCOC(=O)CNC(=O)c1ccccc1C returned PfGluPho inh -3, Neddyl block -3 and HKDC1 inh 2.
O=C(COc1ccc2c3c(c(=O)oc2c1)CCC3)NCCN1CCOCC1 was read as PfGluPho inh 14, Neddyl block 25, HKDC1 inh -5 and PfM18AAP inh-1 -4.
`COc1ccc(-c2c(C)nc3c(-c4ccsc4)cnn3c2N)cc1` gave PfGluPho inh -6, Neddyl block 13, HKDC1 inh -5 and PfM18AAP inh-1 -5.
Screening C/C(=N\Nc1nc2ccccc2c(=O)n1O)c1ccco1 returned PfGluPho inh 38, Neddyl block 5, HKDC1 inh -4, PfM18AAP inh-1 38*, PfM18AAP inh-2 7 and CTSL1 confirm -2.
For COC(=O)C1=C(C)N(Cc2ccc3c(c2)OCO3)C(=O)C1 the results were PfGluPho inh -12, Neddyl block 6, HKDC1 inh 6, PfM18AAP inh-1 34*, PfM18AAP inh-2 -55 and CTSL1 confirm 2.
Screening CCc1cc(C(=O)NNC(=S)NCc2ccccc2)cs1 returned PfGluPho inh -3, Neddyl block -6, HKDC1 inh 15 and PfM18AAP inh-1 7.
For CC1(C)CC(=O)C=C(NNC(=O)c2cccnc2)C1 the results were PfGluPho inh -6, Neddyl block -7, HKDC1 inh 1 and PfM18AAP inh-1 18.
COc1ccc2sc(-c3ccc(N(C)C)cc3)c(-c3cnc(OC)nc3)c2c1 was read as PfGluPho inh 14 and HKDC1 inh 0.
CNC(=S)NNc1nc(C)cc(C)n1 was read as PfGluPho inh 16, Neddyl block -2, HKDC1 inh -1, PfM18AAP inh-1 68*, PfM18AAP inh-2 48* and CTSL1 confirm 0.
For CC(=O)Nc1ccc(S(=O)(=O)Nn2cnnc2)cc1 the results were PfGluPho inh -14, Neddyl block 5, HKDC1 inh -3, PfM18AAP inh-1 37*, PfM18AAP inh-2 36* and CTSL1 confirm 6.
For O=C(N/N=C/c1cccnc1)c1cc(O)c(O)c(O)c1 the results were PfGluPho inh 51, Neddyl block -25, HKDC1 inh -4, PfM18AAP inh-1 40*, PfM18AAP inh-2 6 and CTSL1 confirm -3.
Screening NNc1nc(-c2ccccc2Cl)c2cc(Br)ccc2n1 returned PfGluPho inh 12, Neddyl block -22, HKDC1 inh 9, PfM18AAP inh-1 32*, PfM18AAP inh-2 -15 and CTSL1 confirm 8.
Screening CCOC(=O)C1=CN(Cc2ccco2)S(=O)(=O)NC1c1ccc(Br)cc1F (stereo unspecified) returned PfGluPho inh -5, Neddyl block -3 and HKDC1 inh 0.
For Cc1ccc(C)c(NC(=O)Nn2cnnc2)c1 the results were PfGluPho inh -9, Neddyl block 8, HKDC1 inh -2, PfM18AAP inh-1 60*, PfM18AAP inh-2 41* and CTSL1 confirm -3.
Screening Oc1c(C=C2N=c3ccccc3=N2)sc(=S)n1-c1ccc2ccccc2c1 returned PfGluPho inh 0, Neddyl block -6, HKDC1 inh -5 and PfM18AAP inh-1 7.
For CC(=O)Nc1ccc(C(=O)N/N=C/c2cc(Br)cc(Br)c2O)cc1 the results were PfGluPho inh -28, Neddyl block 20, HKDC1 inh -1 and PfM18AAP inh-1 4.
Screening CN1CCN(C(=S)c2ccc(N(C)C)cc2)CC1 returned PfGluPho inh 48, Neddyl block -2, HKDC1 inh -9, PfM18AAP inh-1 40*, PfM18AAP inh-2 10 and CTSL1 confirm 1.
For O=C(NCC1CC1)c1cccs1 the results were Neddyl block 1.
CCc1ccccc1N1CC(C(=O)N2Cc3ccccc3CC2C(N)=O)CC1=O (stereo unspecified) was read as PfGluPho inh -6, Neddyl block 20 and HKDC1 inh -2.
CC(O)C(NS(=O)(=O)c1ccc(Cl)cc1)C(=O)OCCOc1ccc(F)cc1 (stereo unspecified) was read as PfGluPho inh 12 and Neddyl block -2.
CCCC(=O)Nc1ccc(C(=O)N/N=C2\CC(=O)CC(C)(C)C2)cc1 was read as PfGluPho inh -8, Neddyl block 3, HKDC1 inh -12, PfM18AAP inh-1 39*, PfM18AAP inh-2 -3 and CTSL1 confirm 3.
For CC(C)CN(C(=O)COC(=O)CNC(=O)c1sc2ccccc2c1Cl)C1CCS(=O)(=O)C1 (stereo unspecified) the results were PfGluPho inh -7, Neddyl block -88 and HKDC1 inh -8.
For C/C(=N\NC(=O)c1cccc(N/N=C(\C)c2cc(O)ccc2O)c1)c1cc(O)ccc1O the results were PfGluPho inh 26, Neddyl block -12, HKDC1 inh -8, PfM18AAP inh-1 40*, PfM18AAP inh-2 42* and CTSL1 confirm -3.
Screening CC(=O)NN1C(=O)c2ccccc2NC1c1ccccc1O (stereo unspecified) returned PfGluPho inh -8, HKDC1 inh -3, PfM18AAP inh-1 42*, PfM18AAP inh-2 12 and CTSL1 confirm -2.
COc1cc(C2C(C#N)=C(N)OC3=C2C(=O)CCC3)cc2c1OCO2 (stereo unspecified) was read as PfGluPho inh -6, Neddyl block 2, HKDC1 inh -7, PfM18AAP inh-1 34*, PfM18AAP inh-2 -42 and CTSL1 confirm -4.
Cc1cc(NN)nc(NS(=O)(=O)c2ccc(Cl)cc2)n1 was read as PfGluPho inh 11, Neddyl block 6, HKDC1 inh 7, PfM18AAP inh-1 37*, PfM18AAP inh-2 22 and CTSL1 confirm -1.
Screening O=C1CCC(C(=O)N2CCc3ccccc3C2)CN1CCCN1CCOCC1 (stereo unspecified) returned PfGluPho inh 9, Neddyl block -4, HKDC1 inh -10 and PfM18AAP inh-1 -4.
CCN(CC)S(=O)(=O)c1cccc(C(=O)N/N=C/c2ccc([N+](=O)[O-])o2)c1 was read as PfGluPho inh 18, Neddyl block -8, HKDC1 inh -3 and PfM18AAP inh-1 -8.
O=C(NCCN1CCOCC1)c1ccc(Cl)c(S(=O)(=O)NCc2ccccc2)c1 was read as PfGluPho inh -16, Neddyl block 12 and HKDC1 inh 0.
For Cc1cc(C)nc(SCC(=O)NNC(=O)c2ccccc2C)n1 the results were PfGluPho inh -11, Neddyl block 1, HKDC1 inh -2 and PfM18AAP inh-1 1.
`CN(C)c1ccc(C2Nc3cccc4cccc(c34)N2)cc1` gave PfGluPho inh 41, Neddyl block 0, HKDC1 inh 8, PfM18AAP inh-1 37*, PfM18AAP inh-2 -11 and CTSL1 confirm -5.
